Results on 20 compounds are retold here after ChEMBL document CHEMBL1148652, “Design of potent, orally available antagonists of the transient receptor potential vanilloid 1. Structure-activity relationships of 2-piperazin-1-yl-1H-benzimidazoles” (J Med Chem, 2006).

Series [1] concerns the target T1, Transient receptor potential cation channel subfamily V member 1 (Rattus norvegicus, UniProt O35433). Briefly: Antagonist activity against acid-induced 45calcium ion uptake in CHO cells expressing rat TRPV1 at pH5. In kind it is functional, cell-based. An outline of the steps:
(§1)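 CHO cells recombinantly expressing rat TRPV1; inhibition of 45Ca2+ uptake triggered by capsaicin or by acid, pH 5. Functional IC50 in nM, averaged over at least two independent experiments, each with three replicates per concentration.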

A short description of series [2]: Elimination half life in Sprague-Dawley rat at 1 mg/kg, iv. The class given is ADME, organism-based. The arrangement: dose 1 mg/kg, route intravenous. The conditions noted are these: in vivo.
Series [3] in a line: Oral bioavailability in Sprague-Dawley rat. In kind it is ADME, organism-based. The conditions noted are these: in vivo.
Series [4] in a line: Tmax in Sprague-Dawley rat at 5 mg/kg, po. The arrangement: dose 5 mg/kg, route oral. The following applies: in vivo. In kind it is ADME, organism-based.
Series [5] deals with Transient receptor potential cation channel subfamily V member 1 (Rattus norvegicus) (UniProt O35433). Nature of the series: Antinociceptive activity in Sprague-Dawley rat assessed as reversal of CFA-induced thermal hyperalgesia. The class given is functional. Summed up:
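Thermal hyperalgesia induced in rats by complete Freund's adjuvant; reversal assessed after oral dosing at 30 mg/kg.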

Series [6] concerns the target T1, Transient receptor potential cation channel subfamily V member 1. Briefly: Antagonist activity against capsaicin-induced 45calcium ion uptake in CHO cells expressing rat TRPV1. The class given is functional, cell-based. Summed up: as §1
A short description of series [7]: Cmax in Sprague-Dawley rat at 5 mg/kg, po. In kind it is ADME, organism-based. The arrangement: dose 5 mg/kg, route oral. The following applies: in vivo.
In series [8] the target is Transient receptor potential cation channel subfamily V member 1 (Rattus norvegicus) (UniProt O35433). Briefly: Antinociceptive activity in po dosed Sprague-Dawley rat assessed as ability to block capsaicin-induced paw flinching. The class given is functional, organism-based. Summed up:
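Rats dosed orally, then challenged with intraplantar capsaicin (0.5 µg/[…] per paw) to provoke flinching. Eight animals per group; ED50 taken from dose-response.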

Series [9] in a line: Clearance in Sprague-Dawley rat at 1 mg/kg, iv. In kind it is ADME, organism-based. The arrangement: dose 1 mg/kg, route intravenous. The conditions noted are these: in vivo.
Series [10] in a line: Volume of distribution in Sprague-Dawley rat at 1 mg/kg, iv. The class given is ADME, organism-based. The arrangement: dose 1 mg/kg, route intravenous. The conditions noted are these: in vivo, read-out: Vdss.

The source made the active and inactive calls. The rule behind the calls is not given here.

T1 sequence (O35433 whole entry): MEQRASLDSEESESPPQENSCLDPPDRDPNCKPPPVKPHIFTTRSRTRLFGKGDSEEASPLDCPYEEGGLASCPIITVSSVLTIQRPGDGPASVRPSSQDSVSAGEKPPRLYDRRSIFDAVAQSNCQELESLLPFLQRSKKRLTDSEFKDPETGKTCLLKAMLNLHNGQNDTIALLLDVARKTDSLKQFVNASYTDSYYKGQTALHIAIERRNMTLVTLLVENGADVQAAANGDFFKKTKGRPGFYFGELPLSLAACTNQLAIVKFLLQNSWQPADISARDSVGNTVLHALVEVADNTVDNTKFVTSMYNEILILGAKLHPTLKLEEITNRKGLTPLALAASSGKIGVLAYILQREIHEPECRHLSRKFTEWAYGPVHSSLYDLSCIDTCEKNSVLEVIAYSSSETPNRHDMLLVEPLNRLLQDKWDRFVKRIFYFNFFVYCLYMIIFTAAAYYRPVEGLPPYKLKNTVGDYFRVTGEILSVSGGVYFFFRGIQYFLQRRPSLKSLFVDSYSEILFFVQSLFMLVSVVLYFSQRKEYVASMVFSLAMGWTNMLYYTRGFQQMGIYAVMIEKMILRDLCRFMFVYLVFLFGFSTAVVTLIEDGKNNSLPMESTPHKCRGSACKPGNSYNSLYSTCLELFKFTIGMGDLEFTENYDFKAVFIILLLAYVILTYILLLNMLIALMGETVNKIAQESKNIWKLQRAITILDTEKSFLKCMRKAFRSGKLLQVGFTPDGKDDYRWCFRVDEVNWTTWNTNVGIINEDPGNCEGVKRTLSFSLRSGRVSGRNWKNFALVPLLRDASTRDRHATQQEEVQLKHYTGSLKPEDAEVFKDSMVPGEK
Transient receptor potential cation channel subfamily V member 1 (Rattus norvegicus), sequence (O35433 whole entry): as above

On to `C[C@@H]1CN(c2ncc(C(O)CO)cc2Cl)CCN1c1nc2c(-c3cc(F)c(F)c(F)c3)cc(C(F)(F)F)cc2[nH]1` (mixture of isomers), for which the IC50 in series [1] and in [6] was 0.9 nM in each case. The compound further had a half-life in series [2] of 5.6 h. In addition, in [3], the bioavailability is 17%. Further, in [4], the Tmax was found to be 4 h. Further, the outcome in series [5] was Active. The compound further gave a Cmax in series [7] of 617 ng/mL. In addition, the ED50 in series [8] was found to be 8.8 mg/kg. This compound had a clearance in series [9] of 4.5 mL/min/kg. Further, the Vd in series [10] is 1.89 L/kg.
Turning to `Fc1cc(CNc2cc(C(F)(F)F)cc3[nH]c(N4CCN(c5ncccc5C(F)(F)F)CC4)nc23)cc(F)c1F`, the IC50 in [1] turned out to be 81 nM; in [6], 132 nM.
Turning to `FC(F)(F)c1cc(N2CCCCC2)c2[nH]c(N3CCN(c4ncccc4C(F)(F)F)CC3)nc2c1`, the IC50 in series [1] was found to be 21 nM; in [6], 29 nM.
As for `FC(F)(F)c1ccc2nc(N3CCN(c4ccccc4C(F)(F)F)CC3)[nH]c2c1`, the IC50 came out at 406 nM in series [1] and 2060 nM in series [6].
For `C[C@@H]1CN(c2ncc(CO)cc2Cl)CCN1c1nc2c(N(Cc3ccccc3)Cc3ccccc3)cc(C(F)(F)F)cc2[nH]1`, the IC50 in series [1] worked out at 0.9 nM; in series [6], 1.9 nM.
The like results for `Fc1ccc(-c2ccc3[nH]c(N4CCN(c5ncccc5C(F)(F)F)CC4)nc3c2)cc1F` were, in that order, 351 nM and 1140 nM.
Consider `O=[N+]([O-])c1cc(C(F)(F)F)cc2[nH]c(N3CCN(c4ncccc4C(F)(F)F)CC3)nc12`, for which the IC50 in series [1] is 878 nM; in series [6], 1660 nM.
In the case of `Nc1ccc(-c2cc(C(F)(F)F)cc3[nH]c(N4CCN(c5ncccc5C(F)(F)F)CC4)nc23)cc1`, the IC50 in series [1] came out at 308 nM; in series [6], 1900 nM.
With `FC(F)(F)c1ccc2[nH]c(N3CCN(c4ccncc4Cl)CC3)nc2c1`, the half-inhibitory concentration (IC50) in [1] amounted to 8030 nM; in [6], 3910 nM.
Turning to `FC(F)(F)c1cc(-c2ccncc2)c2[nH]c(N3CCN(c4ncccc4C(F)(F)F)CC3)nc2c1`, the values for the IC50 in [1] and in series [6] were 188 nM and 267 nM, respectively.
With `COc1ccc(-c2cc(C(F)(F)F)cc3[nH]c(N4CCN(c5ncccc5C(F)(F)F)CC4)nc23)cn1`, the IC50 in series [1] stood at 99 nM; in [6] it was 111 nM.
Taken in the same sequence, the figures for `C[C@@H]1CN(c2ncc(CO)cc2Cl)CCN1c1nc2cc(C(F)(F)F)cc(NC(=O)C3CCCCC3)c2[nH]1` were 1.2 nM and 1.6 nM.
For `FC(F)(F)c1cc(Br)c2nc(N3CCN(c4ncccc4C(F)(F)F)CC3)[nH]c2c1`, the IC50 in series [1] is 74 nM; in series [6], 131 nM.
The like results for `FC(F)(F)c1cc(-c2ccccc2)c2nc(N3CCN(c4ncccc4C(F)(F)F)CC3)[nH]c2c1` were, in that order, 68 nM and 141 nM.
`FC(F)(F)c1ccc2[nH]c(N3CCN(c4ncncc4Cl)CC3)nc2c1`: the half-maximal inhibitory concentration (IC50) in series [1] is above 40000 nM; in [6] it was 2110 nM.
Regarding `NC(=O)c1cnc(N2CCN(c3nc4cc(C(F)(F)F)ccc4[nH]3)CC2)c(Cl)c1`, the results for the IC50 in series [1] and in series [6] were 1000 nM and 430 nM, respectively.
Take `Fc1cc(-c2cc(C(F)(F)F)cc3[nH]c(N4CCN(c5ncccc5C(F)(F)F)CC4)nc23)cc(F)c1F`: the IC50 in series [1] came out at 26 nM; in series [6] it was 33 nM.
Take `N#Cc1cccnc1N1CCN(c2nc3cc(C(F)(F)F)ccc3[nH]2)CC1`: the values for the IC50 in series [1] and in [6] were 7080 nM and 6290 nM, respectively.
Consider `FC(F)(F)c1cc2[nH]c(N3CCN(c4ncccc4C(F)(F)F)CC3)nc2cc1Br`, for which the results for the IC50 in series [1] and in [6] were 43 nM and 166 nM, respectively.
Take `FC(F)(F)c1ccc(-c2cc3[nH]c(N4CCN(c5ncccc5C(F)(F)F)CC4)nc3cc2C(F)(F)F)cc1`: the results for the IC50 in series [1] and in [6] were 201 nM and 8240 nM, respectively.
